High-throughput results deposited in PubChem BioAssay by Broad Institute.
This is a sample that favours compounds with a hit; in the whole collection about 2.2% have one here.
dFosB activator: activators of mouse delta FosB homodimer. activation, % at 25 µM. purified delta FosB, TAMRA-CDK5 oligo fluorescence polarization; percent of positive-control signal above neutral wells. actives 0.99% (n = 340,000);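 active means mean activation above about 17%, with every replicate also reaching it, limit read from the data, passing the limit was not always enough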
Target sequence (P13346 whole entry, looked up): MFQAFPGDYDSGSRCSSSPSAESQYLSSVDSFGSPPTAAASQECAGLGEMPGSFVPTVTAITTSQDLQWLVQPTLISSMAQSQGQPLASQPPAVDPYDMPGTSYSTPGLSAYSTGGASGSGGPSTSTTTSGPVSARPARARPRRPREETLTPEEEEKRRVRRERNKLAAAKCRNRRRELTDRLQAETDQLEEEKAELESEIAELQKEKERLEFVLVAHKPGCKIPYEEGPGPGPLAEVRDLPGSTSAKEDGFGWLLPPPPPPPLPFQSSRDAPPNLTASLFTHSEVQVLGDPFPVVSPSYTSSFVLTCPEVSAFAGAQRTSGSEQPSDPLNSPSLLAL
CFTR F508del cor: CFTR F508del correction in bronchial cells | CFBE cells, YFP halide quenching; stimulated with forskolin plus potentiator P3; % fluorescence drop versus neutral controls | activity (quench increase), % at 7.58 µM | actives 0.36% (n = 350,000) | AID 720511;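 active means mean added fluorescence quench of at least 8% versus neutral control, with both replicates also reaching 8%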;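 further: cells transiently co-express mutant CFTR-F508del with the halide-sensitive YFP; corrector assay measuring rescue of mutant channel to the surface after 24 h compound exposure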
S100A4 inh HTS: S100A4-myosin IIA interaction inhibition | actives 0.14% (n = 360,000) | inhibition, % at 10.7 µM | S100A4/TAMRA-MyoIIA peptide fluorescence polarization;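 active means mean inhibition of at least 70% across replicates, with every replicate also reaching that level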
Target sequence (P26447 whole entry, looked up): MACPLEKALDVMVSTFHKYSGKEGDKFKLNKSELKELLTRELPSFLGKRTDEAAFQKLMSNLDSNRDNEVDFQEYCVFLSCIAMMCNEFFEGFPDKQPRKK
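Assay system: human S100A4 monomer with TAMRA-labelled myosin IIA peptide / Buffer or medium: Calcium-containing HEPES buffer, pH 7.2 / Reagent: TAMRA-labelled myosin IIA heavy-chain peptide probe, 5 nM / Compound: one dose per compound / Timing: polarization read 5 min after assay mix addition, stable 5–60 min / Benchmarks: neutral control DMSO, positive control TFP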
FGF22 binding: shifts melting point of recombinant human FGF22; Q9HCT0; recombinant FGF22 thermal shift, SYPRO orange fluorescence; percent of sucrose octasulfate shift, DMSO zero; activity (Tm shift, normalised), % at 9.99 µM; actives 1.5% (n = 340,000);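 active means mean Tm shift, scaled 0 neutral to 100 positive control, at about 1.3% or above, every replicate too, limit read from the data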
Target sequence (Q9HCT0 whole entry, looked up): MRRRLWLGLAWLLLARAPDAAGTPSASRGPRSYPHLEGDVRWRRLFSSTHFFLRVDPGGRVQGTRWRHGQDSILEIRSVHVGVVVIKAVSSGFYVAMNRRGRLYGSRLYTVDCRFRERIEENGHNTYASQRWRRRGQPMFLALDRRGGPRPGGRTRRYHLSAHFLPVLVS
Numbers stand for hits; n = inactive; u = inconclusive; x = no result shown; ! = repeats disagree.

SMILES | dFosB activator | CFTR F508del cor | S100A4 inh HTS | FGF22 binding
COc1ccc(N2CCN(C(=S)Nc3ccccc3)CC2)cc1 | n | n | n | n
O=C(Cc1cccs1)Nc1cccc([N+](=O)[O-])c1 | n | n | n | 43
Cc1ccc(Nc2ncnc(-n3cccc3)n2)cc1Cl | n | n | n | n
CCN(CC)C(=O)C1CCCN(c2ccccc2[N+](=O)[O-])C1 (configuration not stated) | n | x | n | 43
Cc1noc(C)c1NC(=O)N[C@H]1C=C[C@@H](CC(=O)N2CCCCC2)O[C@H]1CO | x | n | n | n
Cc1cccc(OCC(=O)NNC(=O)c2ccc3nc[nH]c3c2)c1 | n | 17 | n | n
CNC(=O)C[C@H]1CC[C@H]2[C@@H](COc3ccc(NC(=O)c4ccc(F)c(F)c4)cc3C(=O)N2C)O1 | x | n | n | n
Cc1ccc2nc(C)cc(Nc3ccc4c(c3)OCCO4)c2c1 | 31 | x | x | x
Cc1cc(C)n2nc(C)c(Br)c2n1 | n | n | n | 44.2
COc1ccccc1C(CNC(=O)c1cccc(S(=O)(=O)N2CCCc3ccccc32)c1)N(C)C (configuration not stated) | n | n | n | n
C[C@H]1C(=O)N(C)CCN1Cc1cn(C)nc1-c1ccc(Oc2ccccc2)cc1 | n | n | n | 43.6
COc1ccc(NC(=O)N(C)C[C@H]2Oc3cc(-c4ccc(C)cc4)ccc3S(=O)(=O)N([C@H](C)CO)C[C@H]2C)cc1 | x | n | n | 1.7
COc1ccc(NC(=O)N(C)C[C@@H]2Oc3ncc(C#CC(C)(C)O)cc3C(=O)N([C@H](C)CO)C[C@@H]2C)cc1 | x | n | 112 | n
CCc1ccc(NC(=O)Cn2ncc3c4ccccc4n(C)c3c2=O)cc1 | n | n | n | n
Cc1nnc(NC(=O)CC(NC(=O)C(F)(F)F)c2ccccc2)s1 (configuration not stated) | n | n | n | n
CCOc1cccc(-c2cc(NCCc3ccccn3)n3nccc3n2)c1 | x | n | n | 43.3
CC1(C(=O)NCc2cccs2)Cc2c(-c3ccc4c(c3)OCO4)ccnc2O1 (configuration not stated) | x | 9.5 | n | n
CC(C)c1csc(CN2CCC(C(=O)Nc3cccc(-c4ccco4)c3)CC2)n1 | x | n | n | 44.4
Cc1ccc(CCNC(=O)C2CCN(S(=O)(=O)c3cccc4cccnc34)CC2)cc1 | n | n | n | n
O=C(Cc1ccccc1)NCC1CCCO1 (configuration not stated) | n | x | x | x
O=C(NCCC1=CCCCC1)c1cc(S(=O)(=O)N2CCOCC2)ccc1Cl | n | n | n | n
CO[C@H]1CN(C)C(=O)c2ccc(NC(=O)C3CCCC3)cc2OC[C@H](C)N(C(=O)CC2CC2)C[C@H]1C | x | n | n | n
Cc1cc(C)cc(OCC(O)CN2CCC(CN3C(=O)c4cccc5cccc(c45)C3=O)CC2)c1 (configuration not stated) | 52 | n | n | n
CSc1ccc(/C=C/C(=O)OCC(=O)NC2CCCC2)cc1 | x | n | n | n
COCCN(C(=O)COC(=O)/C=C/c1ccc2ccccc2n1)c1c(N)n(Cc2ccccc2)c(=O)[nH]c1=O | n | n | n | n
SMILES | dFosB activator | CFTR F508del cor | S100A4 inh HTS | FGF22 binding
Cc1cccc(N2CCN(C(=O)c3ccc4nccnc4c3)CC2C)c1 (configuration not stated) | n | n | n | 43
COc1ccc(-c2nnn(CC(=O)N(CCO)C(C(=O)NC3CCCC3)c3ccncc3)n2)cc1 (configuration not stated) | n | n | n | 43
C[C@@H]1CN([C@H](C)CO)C(=O)c2cc(C#Cc3ccccc3)cnc2O[C@@H]1CN(C)C(=O)c1ccccc1F | x | n | 74.4 | n
Cc1ccc(-c2ccc3c(c2)O[C@@H](CN(C)C(=O)Nc2ccc(C(F)(F)F)cc2)[C@H](C)CN([C@@H](C)CO)S3(=O)=O)cc1 | x | n | n | n
Cc1ccc(-c2nn(-c3ccccc3)cc2/C=N/NC(=O)c2ccncc2)o1 | 26.2 | n | n | n
Cc1ccc(/C=N/NC(=O)CNC(=O)c2cccc([N+](=O)[O-])c2C)o1 | n | n | n | 43
COc1ccc(/C=N/Nc2cc(C)nc3ccc(Br)cc23)cc1 | 62 | n | n | n
Cc1noc(C)c1NC(=O)N(C)C[C@@H]1Oc2ccc(NC(=O)Cc3cn(C)c4ccccc34)cc2C(=O)N([C@H](C)CO)C[C@H]1C | x | n | n | n
Cc1noc(C)c1NC(=O)N(C)C[C@H]1OCCCC[C@H](C)Oc2ccc(NC(=O)NC3CCCCC3)cc2C(=O)N([C@@H](C)CO)C[C@@H]1C | x | n | n | 1.4
CC1(C)CN=C(c2ccccc2)NC1 | n | n | n | 43.4
CC(C)NC(=O)Nc1ccc2c(c1)C(=O)N([C@@H](C)CO)C[C@H](C)[C@@H](CN(C)S(=O)(=O)c1ccccc1)OCCCC[C@H](C)O2 | x | n | n | n
COc1ccc(-c2cc(=O)oc3cc(OCC(=O)NCc4ccccn4)ccc23)cc1 | n | n | n | n
O=C(Oc1cccc(-n2cnnn2)c1)C1CCCCC1 | n | x | x | x
COc1ccc(NS(=O)(=O)c2cc(NC(=O)Cc3c(F)cccc3Cl)ccc2OC)cc1 | n | 19.5 | n | n
COc1ccc(C(=O)C2CCCN(C(=O)c3ccccc3C(C)=O)C2)cc1F (configuration not stated) | n | n | n | n
Cc1onc(-c2c(F)cccc2Cl)c1C(=O)OCC(=O)NC(=O)NCC(C)C | n | n | n | 43.4
C[C@@H]1CN([C@@H](C)CO)C(=O)c2cc(NS(=O)(=O)c3ccc(Cl)cc3)ccc2O[C@H]1CN(C)S(=O)(=O)c1ccc(F)cc1 | x | n | n | n
S=C(Nc1ccc(Oc2ccccc2)cc1)N1CCN(c2ccccn2)CC1 | n | n | n | 43.5
O=S(=O)(c1ccccc1)c1ccc(C(F)(F)F)cn1 | n | n | n | 44
COC(=O)C[C@@H]1CC[C@@H]2[C@H](COc3ccc(NC(=O)c4ccc(C(F)(F)F)cc4)cc3C(=O)N2C)O1 | x | 11 | n | n
C/C=C/c1cnc2c(c1)C(=O)N([C@@H](C)CO)C[C@H](C)[C@@H](CN(C)Cc1ccccc1)O2 | x | n | n | n
Cc1cccc(NC(=O)CNC(=O)c2ccccc2Cl)n1 | n | n | 99 | n
COc1ccc(C(=O)C[n+]2cc(-c3ccc(OC)cc3)n3c2CCCC3)cc1 | n | n | n | 43!
Cc1cnc(C(=O)OCC(=O)c2cc(C)n(C)c2C)cn1 | n | n | n | 43.0
Cc1ccc(Nc2nc(N)nc(-c3oc4ccccc4c3C)n2)cc1 | 76.5 | x | x | x
SMILES | dFosB activator | CFTR F508del cor | S100A4 inh HTS | FGF22 binding
CN(C)CCCN(C(=O)c1ccc(C(=O)c2ccccc2)cc1)c1nc2cc3c(cc2s1)OCCO3 | u | n | n | n
C=CCn1c(=S)[nH]c2ccccc2c1=O | n | x | x | x
O=C(C[C@H]1CC[C@@H]2[C@H](COC[C@H](O)CN2C(=O)c2ccccc2)O1)Nc1ccccc1 | x | n | n | n
COc1ccc(S(=O)(=O)N2CC[C@@H]3[C@H](CO)N(C)c4ccc(-c5ccc(F)cc5)cc4[C@@H]32)cc1 | x | 10.6 | n | n
CN1CCN(C(=O)C[C@H]2C[C@@H]3c4cc(NC(=O)c5ccc6c(c5)OCO6)ccc4O[C@@H]3[C@H](CO)O2)CC1 | x | n | n | n
CCCNC(=O)[C@H]1[C@H](CO)[C@H]2Cn3c(ccc(-c4cccnc4)c3=O)[C@H]2N1CCC | x | n | n | n
COc1cc(OC)cc(C(=O)Nc2nnc(SCC(=O)NCc3ccco3)s2)c1 | n | n | n | n
